Measurements gathered from unrelated publications.
Each line is one published result; the experiments were not run side by side.
Target: Ephrin type-A receptor 2 (EPHA2, Homo sapiens, UniProt P29317)

Structure (SMILES)	effect on	mode	method	tested at	endpoint	result
CCN(CC)CCNC(=O)c1c(C)[nH]c(/C=C2\C(=O)Nc3ccc(F)cc32)c1C	enzyme activity	inhibitor	–	10 µM	inhibition	52%
N#CCCc1ccc2c(c1)-c1[nH]c3ccc([N+](=O)[O-])cc3c1CC(=O)N2	cell-free assay	–	–	0.5 µM	remaining signal	93.6%
Cn1c(=O)n(-c2ccc(C(C)(C)C#N)cc2)c2c3cc(-c4cnc5ccccc5c4)ccc3ncc21	enzyme activity	inhibitor	–	10 µM	remaining activity	110%
O=C(Nc1cnn(-c2csc(C(=O)NC3COC3)c2)c1)Nc1ccccc1Cl	enzyme activity	inhibitor	–	5 µM	remaining activity	101%
CNC(=O)c1cc(Oc2ccc(NC(=O)Nc3ccc(Cl)c(C(F)(F)F)c3)cc2)ccn1	enzyme activity	inhibitor	–	0.3 µM	inhibition	23%
Cc1cnc(NC2CCOCC2)nc1-n1cnc(C(=O)NC(CN)c2cc(F)cc(Cl)c2)c1 (stereo not shown)	enzyme activity	inhibitor	radiometric	1 µM	remaining activity	101%
O=C(Nc1cnn(-c2csc(C(=O)NC3COC3)c2)c1)Nc1c(F)cccc1Cl	enzyme activity	inhibitor	–	5 µM	remaining activity	97.9%
CC/C(=N\NC(=O)NCc1cccc(O)c1)c1ccc(O)c(C)c1O	enzyme activity	inhibitor	–	0.1 µM	inhibition	3.9%
O=C(NC[C@@H]1[C@H]2CN(C(=O)OCc3cc(C(F)(F)F)cc(C(F)(F)F)c3)C[C@@H]12)c1ccc2[nH]nnc2c1	cell-free assay	–	competition with immobilised ligand	1 µM	remaining binding	79%
COc1cc(Nc2cnc(C#N)c(O[C@H](C)CN(C)C)n2)ncc1-c1cnn(C)c1	enzyme activity	inhibitor	radiometric	10 µM	remaining activity	24%
N#CC1(c2ccccn2)CCN(Cc2cc(C(=O)N3CCCC3)c(=O)n3ccccc23)CC1	cell-free assay	–	competition with immobilised ligand	1 µM	remaining binding	86%
Cc1ccc(NC(=O)c2ccc(C)c(C(F)(F)F)c2)cc1C#Cc1nn(C2CCC(O)CC2)c2ncnc(N)c12 (stereo not shown)	cell-free assay	–	–	10 µM	remaining signal	-3%
O=C(CSc1nc2nccnc2c(=O)n1CCc1ccccc1)Nc1nccs1	enzyme activity	inhibitor	–	10 µM	inhibition	8%
COc1cc(Cl)c(C(=O)N[C@@H](CN[C@H]2CC[C@@H](N)CC2)Cc2ccc(C#N)cc2)cc1-c1ccc(CN[C@H](C)c2ccc(C)cc2)o1	enzyme activity	inhibitor	–	1 µM	remaining activity	93%
C[C@@H]1CN(c2cc(-c3nn(C)c4ccc(OC5(C)CC5)cc34)ncn2)C[C@H](C)O1	cell-free assay	–	competition with immobilised ligand	1 µM	remaining binding	100%
CCCOc1ccc(OC)c(F)c1C(=O)c1ccc(C(=O)N[C@@H]2CNC[C@H]2NC(=O)c2ccc3[nH]ncc3c2)cc1	enzyme activity	inhibitor	–	10 µM	remaining activity	69%

Structure (SMILES)	effect on	mode	method	tested at	endpoint	result
Cc1ccc(C(=O)Nc2ccc(CN3CCN(C)CC3)c(C(F)(F)F)c2)cc1C#Cc1cnc2cccnn12	cell-free assay	–	–	23.5 nM	remaining signal	8.9%
COc1ccc2c(O[C@@H]3C[C@H]4C(=O)N[C@]5(C(=O)O)CC5/C=C\CCCCC[C@H](NC(=O)OC5CCCC5)C(=O)N4C3)cc(-c3csc(NC(=O)C(C)C)n3)nc2c1C (stereo partly shown)	cell-free assay	–	competition with immobilised ligand	1 µM	remaining binding	80%
COc1cc2ncnc(Nc3ccc(Oc4ccccc4)cc3C)c2cc1OC	enzyme activity	inhibitor	–	1 µM	inhibition	2%
CC1=C(C#N)[C@@H](c2ccc3[nH]nc(C)c3c2)C(C#N)=C(c2ccc(Cl)cc2)N1	cell-free assay	–	competition with immobilised ligand	1 µM	remaining binding	100%
Nc1nc(Nc2ccccc2)sc1C(=O)c1c(F)cccc1F	enzyme activity	inhibitor	–	10 µM	remaining activity	71%
Cc1ccc(Nc2nccc(N(C)c3ccc4c(C)n(C)nc4c3)n2)cc1S(N)(=O)=O	enzyme activity	inhibitor	–	0.3 µM	inhibition	-2%
C#Cc1cccc(Nc2ncnc3cc(OCCOC)c(OCCOC)cc23)c1	cell-free assay	–	–	0.5 µM	remaining signal	91.3%
COc1ccc2c(c1)O[C@@H](c1ccc(OC)c(OC)c1)C[C@H]2NC(=O)C1(c2ccc3c(c2)OC(F)(F)O3)CC1	cell-free assay	–	competition with immobilised ligand	1 µM	remaining binding	95%
CCN(CC)c1ccc(C2=NNC(=O)CC2C)cc1[N+](=O)[O-] (stereo not shown)	enzyme activity	inhibitor	–	10 µM	remaining activity	97%
CC(C)(C)C(=O)c1sc(NC2CCCCC2)nc1N	enzyme activity	inhibitor	–	10 µM	remaining activity	106%
CC(C)(C)c1nc(-c2cccc(NS(=O)(=O)c3c(F)cccc3F)c2F)c(-c2ccnc(N)n2)s1	enzyme activity	inhibitor	radiometric	1 µM	remaining activity	133%
Cc1nccc(COC(=O)N2C[C@@H]3[C@@H](CNC(=O)c4ccc5[nH]nnc5c4)[C@@H]3C2)n1	cell-free assay	–	competition with immobilised ligand	1 µM	remaining binding	92%
O=C1NC(=O)c2cc(Nc3ccc(F)cc3)c(Nc3ccc(F)cc3)cc21	cell-free assay	–	–	0.5 µM	remaining signal	94.3%
CCCS(=O)(=O)Nc1ccc(F)c(C(=O)c2c[nH]c3ncc(-c4ccc(Cl)cc4)cc23)c1F	enzyme activity	inhibitor	–	1 µM	inhibition	< 10%
O=C1NC(c2ccccn2)Sc2ccccc21 (stereo not shown)	cell-free assay	–	competition with immobilised ligand	1 µM	remaining binding	100%
